Columns and labels:
[1] = Inhibition of LTB4 biosynthesis by porcine leukocytes at LTA4 hydrolase level at a concentration of 2*10e-5 M; type: functional, Sus scrofa
How it was run: (§1)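 Porcine leukocyte homogenate (cells at 10⁸/mL, sonicated) with CaCl₂ and ATP each at 2 mmol/L final. Preincubated 3 min at 25 °C with inhibitor (in ethanol or PBS) plus 5,8,11,14-[…] acid 4 μmol/L final to block 12-LO. Then incubated 5 min at 37 °C with [1-¹⁴C]arachidonic acid. LTB₄ and 6-trans-isomers separated by HPLC with radioactivity detection. Mean of ≥3 experiments.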

[2] = Evaluated for the inhibitory activity against Leukotriene A4 hydrolase; design: species or system Sus scrofa; how it was run: as §1
[3] = test system: Leukotriene A-4 hydrolase (Sus scrofa); assay: Inhibition of LTA4 hydrolase mediated LTB4 biosynthesis by porcine leukocytes at 2*10e-5M
[4] = test system: Leukotriene A-4 hydrolase (Sus scrofa); assay: Inhibitory activity against Leukotriene A4 hydrolase at 5 mg/kg (po) in rat plasma extracts
[5] = test system: Leukotriene A-4 hydrolase (Sus scrofa); assay: Inhibitory activity against Leukotriene A4 hydrolase at 30 mg/kg (po) in rat plasma extracts
[6] = test system: Leukotriene A-4 hydrolase (Sus scrofa); assay: Inhibitory activity against Leukotriene A4 hydrolase at 100 mg/kg (po) in rat plasma
[7] = test system: Leukotriene A-4 hydrolase (Sus scrofa); assay: Inhibitory activity against Leukotriene A4 hydrolase at 100 mg/kg (po) in rat plasma extracts
[8] = test system: Leukotriene A-4 hydrolase (Sus scrofa); assay: Inhibitory activity Leukotriene A4 hydrolase at 5 mg/kg (po) in rat plasma

Compound	Inhibition [1] [%]	IC50 [2] [µM]	inhibition [3] [%]	other results
O=C(O)CCCCCCc1ccc(-c2ccccc2)s1	67			
O=C(O)CCCCCCc1ccc(Cc2ccc([N+](=O)[O-])cc2)cc1		72.5	53	
O=C(O)CCCCC[S+]([O-])c1ccc(CCCc2ccccc2)s1 (configuration not stated)	0			
O=C([O-])CCCCc1ccc(CCCc2ccccc2)s1.[Na+]	0			
O=C(O)CCCCCCc1ccc(Cc2ccc3ccccc3n2)cc1	48			
O=C(O)CCCCCCc1ccc(Cc2ccccc2)s1		15	51	
O=C(O)CCCCCCc1ccc(CCc2ccccc2)s1		3.5	86	
CC(C)(C)c1ccc(Cc2ccc(CCCCCCC(=O)O)cc2)cc1	0			
O=C(O)CCCCCCc1ccc(CCCc2cccc(Cl)c2)s1	45			
O=C(O)CCCC(=O)NCc1ccc(CCCc2ccccc2)s1	38			
O=C(O)CCCCCCc1ccc(Cc2ccnc3ccccc23)cc1	0			
CC(C)(CCCCCc1ccc(CCCc2ccccc2)s1)C(=O)O	46			
CC(=O)Nc1ccc(Cc2ccc(CCCCCCC(=O)O)cc2)cc1	41			
O=C(O)CCCCCCc1ccc(Cc2ccccn2)cc1		7.7	76	
O=C(O)CCCCCOc1ccc(Cc2ccccc2)cc1	69			
O=C([O-])CCCCc1ccc(CCCc2ccccc2)cc1.[Na+]	35			
O=C(O)CCCCCCc1ccc(CCc2ccccc2)cc1		30	43	
O=C(O)CCCCCCc1ccc(CCCc2ccc(O)cc2)s1	69			
O=C(O)CCCCCCc1ccc(Cc2cccnc2)cc1	65			
NC(=O)Nc1ccc(Cc2ccc(CCCCCCC(=O)O)cc2)cc1		1.7	100	
O=C(O)CNC(=O)CCCc1ccc(CCCc2ccccc2)s1	53			

Compound	Inhibition [1] [%]	IC50 [2] [µM]	inhibition [3] [%]	other results
O=C(O)CCCC(O)CCc1ccc(CCCc2ccccc2)s1 (configuration not stated)		6.2	73	
CNc1ccc(Cc2ccc(CCCCCCC(=O)O)cc2)cc1	78			
O=C(O)CCCCCCc1ccc(Cc2ccc(O)cc2)cc1	56			
O=C(O)CCCCCCCc1ccc(CCCc2ccccc2)cc1	45			
O=C(O)CCCCCCc1ccc(-c2ccccc2)cc1	41			
COc1ccc(CCCc2ccc(SCCCCCC(=O)O)cc2)cc1	35			
O=C(O)CCCCCc1ccc(CCCc2ccccc2)s1	61			
O=C(O)CCCCCCc1ccc(Cc2ccncc2)cc1	43			
O=C([O-])CCCCCCCc1ccc(CCCc2ccccc2)s1.[Na+]	0			
O=C(O)CCCCCSc1ccc(Cc2ccccc2)cc1		9.1	82	
O=C(O)CCCCCCc1ccc(CCCc2ccccc2)s1		2.9		inhibition [4]: 0%; inhibition [5]: 44%; inhibition [6]: 82%
O=C(O)CCCCCSc1ccc(CCCc2ccccc2)s1		2.8	79	inhibition [4]: 4%; inhibition [5]: 19%; inhibition [7]: 19%
O=C(O)CCCC(=O)CCc1ccc(CCCc2ccccc2)s1		6.3	82	
O=C(O)CCCCCc1ccc(CCCc2ccccc2)cc1	43			
CS(=O)(=O)Nc1ccc(Cc2ccc(CCCCCCC(=O)O)cc2)cc1	0			
O=C(O)CCCCCS(=O)(=O)c1ccc(Cc2ccccc2)cc1	2			
Cc1ccc(Cc2ccc(CCCCCCC(=O)O)cc2)cc1		21.1	63	
O=C(O)COCCCCc1ccc(CCCc2ccccc2)s1		1.5	90	inhibition [5]: 54%; inhibition [8]: 40%; inhibition [7]: 73%
O=C(O)CCCCCCc1ccc(Cc2ccc3ccccc3c2)cc1	22			
O=C(O)CCCCCCc1ccc(Cc2ccccc2Cl)cc1	0			
O=C([O-])CCCCCCc1ccc(CCCCc2ccccc2)s1.[Na+]	0			

Compound	Inhibition [1] [%]	IC50 [2] [µM]	inhibition [3] [%]	other results
O=C(O)CCCCCC(=O)c1ccc(CCCc2ccccc2)s1	66			
O=C(O)CCCCCCc1ccc(Cc2ccc(Cl)cc2)cc1		7.2	73	inhibition [4]: 22%; inhibition [7]: 7%
O=C(O)CCCCCCc1ccc(Cc2cnc3ccccc3c2)cc1		5	85	inhibition [4]: 27%; inhibition [5]: 19%; inhibition [7]: 27%
O=C(O)CCCCCSc1ccc(CCCc2ccccc2)cc1		6.2	74	inhibition [5]: 20%; inhibition [7]: 12%
NC(=O)CCCCCCc1ccc(CCCc2ccccc2)s1	0			
O=C(O)CCCCCS(=O)(=O)c1ccc(CCCc2ccccc2)s1	0			
O=C(O)CCCCCCc1ccc(Cc2cccc3ccccc23)cc1	0			
Nc1ccc(Cc2ccc(CCCCCCC(=O)O)cc2)cc1		0.9	89	inhibition [4]: 29%; inhibition [7]: 31%
O=C(O)CCCNC(=O)Cc1ccc(CCCc2ccccc2)s1	12			
O=C(O)CCCCCCc1ccc(CCCc2ccccc2)cc1		3.4	76	inhibition [5]: 15%
O=C(O)CCCCCCc1ccc(Cc2ccc(C(F)(F)F)cc2)cc1		188	19	
CN(C)c1ccc(Cc2ccc(CCCCCCC(=O)O)cc2)cc1	29			
O=C(O)CCCCCCc1ccc(CCCc2ccc(Cl)cc2)s1	63			
O=C(O)CCCCCC(=O)c1ccc(CCCc2ccccc2)cc1	27			
O=C(O)CCCCCCc1ccc(Cc2ccccc2)cc1		3	79	
c1ccc(CCCc2ccc(CCCCCCC3N=NN=N3)s2)cc1	29			
COc1ccc(Cc2ccc(CCCCCCC(=O)O)cc2)cc1		9.2	69	
N#CCCCCCCc1ccc(CCCc2ccccc2)s1	0			
COC(=O)COCCCCc1ccc(CCCc2ccccc2)s1	66			
COc1ccc(CCCc2ccc(CCCCCCC(=O)O)s2)cc1		9.7	80	

Source: ChEMBL document CHEMBL1125534, “Omega-[(omega-arylalkyl)aryl]alkanoic acids: a new class of specific LTA4 hydrolase inhibitors” (J Med Chem, 1992)
